Experimental data from ChEMBL document CHEMBL1127574, “Design and synthesis of ellipticinium salts and 1,2-dihydroellipticines with high selectivities against human CNS cancers in vitro” (1994).

Legend:
Type in all cases: functional
RPMI-8226 = assay: Tested in vitro for cytotoxicity in RPMI-8226 cell line of Leukemia; settings: Homo sapiens, read-out: Log TGI (converted)
Procedure, shortened: (§1)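 Compounds dissolved in DMSO, then diluted 500-fold into aqueous medium. The resulting aqueous solutions or suspensions were added to the cultured human tumour cell lines, and the cells were exposed for 48 h. Growth was read colorimetrically in one of two ways: a metabolic assay in which viable cells reduce a tetrazolium salt to a formazan dye, or a protein stain for total cellular protein.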

HL-60 = assay: Tested in vitro for cytotoxicity in HL-60(TB) cell line of Leukemia; settings: Homo sapiens, read-out: Log TGI (converted)
Procedure, shortened: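 Compounds were dissolved in DMSO and diluted 500-fold in aqueous medium. Aliquots of the resulting solution or suspension were added to the cultured cells for 48 h. Growth was read colorimetrically, either by tetrazolium reduction to formazan in viable cells or by a total-protein stain.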

SK-MEL-5 = assay: Tested in vitro for cytotoxicity in SK-MEL-5 cell line of Melanoma; settings: Homo sapiens, read-out: Log TGI (converted)
Procedure, shortened: (§2)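 Compounds dissolved in DMSO and diluted 500-fold into aqueous medium; aliquots of the resulting solutions or suspensions added to cultured human tumor cells for 48 h. Growth read colorimetrically, either by tetrazolium reduction to formazan by viable cells or by protein staining of total cellular protein.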

HCT-116 = assay: Tested in vitro for cytotoxicity in HCT116 cell line of Colon Cancer; settings: Homo sapiens, read-out: Log TGI (converted); procedure, shortened: as §1
SK-MEL-28 = assay: Tested in vitro for cytotoxicity in SK-MEL-28 cell line of Melanoma; settings: Homo sapiens, read-out: Log TGI (converted); procedure, shortened: as §1
IGROV-1 [1] = assay: Tested in vitro for cytotoxicity in IGROV1 cell lines; settings: Homo sapiens; procedure, shortened: as §1
CCRF-CEM [2] = assay: Tested in vitro for cytotoxicity in CCRF-CEM cell lines; settings: Homo sapiens; procedure, shortened: as §1
OVCAR-8 = assay: Tested in vitro for cytotoxicity in OVCAR-8 cell line of Ovarian Cancer; settings: Homo sapiens, read-out: Log TGI (converted); procedure, shortened: as §1
DLD-1 = assay: Tested in vitro for cytotoxicity in DLD-1 cell line of Colon Cancer; settings: Homo sapiens, read-out: Log TGI (converted); procedure, shortened: as §1
NCI-H23 = assay: Tested in vitro for cytotoxicity in NCI-H23 cell line of Non-Small Cell Lung Cancer; settings: Homo sapiens, read-out: Log TGI (converted); procedure, shortened: as §1
HT-29 = assay: Tested in vitro for cytotoxicity in HT-29 cell line of Colon Cancer; settings: Homo sapiens, read-out: Log TGI (converted); procedure, shortened: as §1
ACHN = assay: Tested in vitro for cytotoxicity in ACHN cell line of Renal cancer; settings: Homo sapiens, read-out: Log TGI (converted); procedure, shortened: as §1
NCI-H226 = assay: Tested in vitro for cytotoxicity in NCI-H226 cell line of Non-Small Cell Lung Cancer; settings: Homo sapiens, read-out: Log TGI (converted); procedure, shortened: as §1
RXF 631 = assay: Tested in vitro for cytotoxicity in RXF-631 cell line of Renal cancer; settings: Homo sapiens, read-out: Log TGI (converted); procedure, shortened: as §1
A498 = assay: Tested in vitro for cytotoxicity in A498 cell line of Renal cancer; settings: Homo sapiens, read-out: Log TGI (converted); procedure, shortened: as §1
COLO 205 = assay: Tested in vitro for cytotoxicity in COLO 205 cell line of Colon Cancer; settings: Homo sapiens, read-out: Log TGI (converted); procedure, shortened: as §1
SK-MEL-2 = assay: Tested in vitro for cytotoxicity in SK-MEL-2 cell line of Melanoma; settings: Homo sapiens, read-out: Log TGI (converted); procedure, shortened: as §1
K562 = assay: Tested in vitro for cytotoxicity in K-562 cell line of Leukemia; settings: Homo sapiens, read-out: Log TGI (converted); procedure, shortened: as §1
U-251 = assay: Tested in vitro for cytotoxicity in U251 cell line of CNS Cancer; settings: Homo sapiens, read-out: Log TGI (converted); procedure, shortened: as §2
IGROV-1 [3] = assay: Tested in vitro for cytotoxicity in IGROV1 cell line of Ovarian Cancer; settings: Homo sapiens, read-out: Log TGI (converted); procedure, shortened: as §1
M19-MEL = assay: Tested in vitro for cytotoxicity in M19-MEL cell line of Melanoma; settings: Homo sapiens, read-out: Log TGI (converted); procedure, shortened: as §1
CCRF-CEM [4] = assay: Tested in vitro for cytotoxicity in CCRF-CEM cell line of Leukemia; settings: Homo sapiens, read-out: Log TGI (converted); procedure, shortened: as §1
Malme-3M = assay: Tested in vitro for cytotoxicity in MALME-3M; settings: Homo sapiens; procedure, shortened: as §1
SF-268 = assay: Tested in vitro for cytotoxicity in SF-268 cell line of CNS cancer; settings: Homo sapiens, read-out: Log TGI (converted); procedure, shortened: as §1
HOP-18 = assay: Tested in vitro for cytotoxicity in HOP-18 cell line of Non-Small Cell Lung Cancer; settings: Homo sapiens, read-out: Log TGI (converted); procedure, shortened: as §1
LOX IMVI = assay: Tested in vitro for cytotoxicity in LOX IMVI cell line of Melanoma; settings: Homo sapiens, read-out: Log TGI (converted); procedure, shortened: as §1
SNB-78 = assay: Tested in vitro for cytotoxicity in SNB-78 cell line of CNS Cancer; settings: Homo sapiens, read-out: Log TGI (converted); procedure, shortened: as §2
NCI-H522 = assay: Tested in vitro for cytotoxicity in NCI-H522 cell line of Non-Small Cell Lung Cancer; settings: Homo sapiens, read-out: Log TGI (converted); procedure, shortened: as §1
UACC-62 = assay: Tested in vitro for cytotoxicity in UACC-62 cell line of Melanoma; settings: Homo sapiens, read-out: Log TGI (converted); procedure, shortened: as §2
RXF 393 = assay: Tested in vitro for cytotoxicity in RXF-393 cell line of Renal cancer; settings: Homo sapiens, read-out: Log TGI (converted); procedure, shortened: as §1
SF-295 = assay: Tested in vitro for cytotoxicity in SF-295 cell line of CNS Cancer; settings: Homo sapiens, read-out: Log TGI (converted); procedure, shortened: as §1

COc1ccc2[nH]c3c(C)c4c(c(C)c3c2c1)CN(C)C=C4
TGI (RPMI-8226): > 100 µM | TGI (HL-60): 63.1 µM | TGI (SK-MEL-5): 10 µM | TGI (HCT-116): 15.8 µM | TGI (SK-MEL-28): 12.6 µM | GI50 (IGROV-1 [1]): 1.68 µM | GI50 (CCRF-CEM [2]): 2.64 µM | TGI (OVCAR-8): 15.8 µM | TGI (DLD-1): 20 µM | TGI (NCI-H23): 3.98 µM | TGI (HT-29): 25.1 µM | TGI (ACHN): 63.1 µM | TGI (NCI-H226): 0.794 µM | TGI (RXF 631): 25.1 µM | TGI (A498): 63.1 µM | TGI (COLO 205): 5.01 µM | TGI (SK-MEL-2): 10 µM | TGI (K562): > 100 µM | TGI (U-251): 1 µM | TGI (IGROV-1 [3]): 39.8 µM | TGI (M19-MEL): 2.51 µM | TGI (CCRF-CEM [4]): 15.8 µM | GI50 (Malme-3M): 1.44 µM | TGI (SF-268): 0.631 µM | TGI (HOP-18): 39.8 µM | TGI (LOX IMVI): 25.1 µM | TGI (SNB-78): 5.01 µM | TGI (NCI-H522): 5.01 µM | TGI (UACC-62): 20 µM | TGI (RXF 393): 31.6 µM | TGI (SF-295): 7.94 µM
